# Experimental data from ChEMBL document CHEMBL1140002, “Synthesis and biological evaluation of (R)-N-(diarylmethylthio/sulfinyl)ethyl/propyl-piperidine-3-carboxylic acid hydrochlorides as novel GABA uptake inhibitors” (Bioorg Med Chem Lett, 2007).
# Structures can show the parent of a compound that is named as a salt.
# Target: Sodium- and chloride-dependent GABA transporter 1 (Mus musculus, UniProt P31648)
# Test: Inhibition of [3H]GABA uptake at mouse GAT1 expressed in D8 cells
# Type: cell-based
# In short: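 D8 cells in RPMI1640 with 10% FBS grown to near confluence (~60,000 cells/well), rinsed with PBS, pre-incubated 10 min at rt in HBSS. Stopped by aspirating HBSS, three rapid cold PBS washes, cells solubilized in 2 N NaOH; uptake quantified by liquid scintillation counting.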
row,SMILES,IC50 [µM]
1,Cc1ccc(C(SCCCN2CCC[C@@H](C(=O)O)C2)c2ccc(C)cc2)cc1,15.8
2,COc1ccc(C(SCCCN2CCC[C@@H](C(=O)O)C2)c2ccc(OC)cc2)cc1,120
3,COc1ccc(C(c2ccc(OC)cc2)[S+]([O-])CCN2CCC[C@@H](C(=O)O)C2)cc1 (stereo partly drawn),589
4,Cc1ccccc1C(c1cccc(C)c1C)[S+]([O-])CCN1CCC[C@@H](C(=O)O)C1 (stereo partly drawn),105
5,O=C(O)[C@@H]1CCCN(CCSC(c2ccccc2)c2ccccc2)C1,1600
6,COc1ccc(C(SCCN2CCC[C@@H](C(=O)O)C2)c2ccc(OC)cc2)cc1,4800
7,Cc1ccccc1C(SCCN1CCC[C@@H](C(=O)O)C1)c1cccc(C)c1C (stereo partly drawn),2130
8,O=C(O)[C@@H]1CCCN(CCCSC(c2ccccc2)c2ccccc2)C1,11.6
9,O=C(O)[C@@H]1CCCN(CC[S+]([O-])C(c2ccccc2)c2ccccc2)C1 (stereo partly drawn),0.92
10,Cc1ccc(C(SCCN2CCC[C@@H](C(=O)O)C2)c2ccc(C)cc2)cc1,240
11,Cc1ccccc1C(SCCCN1CCC[C@@H](C(=O)O)C1)c1cccc(C)c1C (stereo partly drawn),16.9
12,Cc1ccc(C(c2ccc(C)cc2)[S+]([O-])CCN2CCC[C@@H](C(=O)O)C2)cc1 (stereo partly drawn),1.18
13,Cc1ccsc1C(=CCCN1CCC[C@@H](C(=O)O)C1)c1sccc1C [TIAGABINE HYDROCHLORIDE],0.08
